One series has as its system Streptococcus pyogenes. The experiment in a line: Antibacterial activity against Streptococcus pyogenes isolate 49 after 16 hrs by agar diffusion method. Format: functional.
For series [1], the system named is Enterococcus faecium. Description: Antibacterial activity against Vancomycin A-inducible resistant Enterococcus faecium isolate 569 after 16 hrs by agar diffusion method. Format: functional. In general terms: In agar diffusion tests the substance spreads into inoculated agar from a disc or well.
Series [2] concerns Staphylococcus intermedius. Description: Antibacterial activity against Staphylococcus intermedius ATCC 29663 after 16 hrs by agar diffusion method. Format: functional.
The test system of series [3] is Staphylococcus haemolyticus. The experiment in a line: Antibacterial activity against Staphylococcus haemolyticus isolate 1730 after 16 hrs by agar diffusion method. Format: functional.
The subject of series [4] is Staphylococcus aureus. The experiment in a line: Antibacterial activity against methicillin-resistant Staphylococcus aureus isolate 3864 after 16 hrs by agar diffusion method. It counts as functional.
Series [5] has as its system Streptococcus pneumoniae. Description: Antibacterial activity against Streptococcus pneumoniae isolate 44 after 16 hrs by agar diffusion method. It counts as functional.
A further series relates to Cutibacterium acnes. The experiment in a line: Antibacterial activity against Propionibacterium acnes ATCC 25746 after 16 hrs by agar diffusion method. Format: functional.
In series [6] the test system is Staphylococcus haemolyticus. The experiment in a line: Antibacterial activity against multidrug-resistant Staphylococcus haemolyticus isolate 1729 after 16 hrs by agar diffusion method. Format: functional.
In series [7] the test system is Staphylococcus aureus. The experiment in a line: Antibacterial activity against multidrug-resistant Staphylococcus aureus isolate 3797 after 16 hrs by agar diffusion method. Format: functional.
In a further series the test system is Clostridioides difficile. The experiment in a line: Antibacterial activity against Clostridium difficile ATCC 17858 after 16 hrs by agar diffusion method. It counts as functional.
In series [8] the test system is Enterococcus faecium. Description: Antibacterial activity against Enterococcus faecium isolate 568 after 16 hrs by agar diffusion method. It counts as functional.
Series [9] has as its system Streptococcus pneumoniae. The experiment in a line: Antibacterial activity against Streptococcus pneumoniae ATCC BAA1407 after 16 hrs by agar diffusion method. It counts as functional.
Series [10] in a line: Growth inhibition of human PANC1 cells at 90 uM after 48 hrs by MTT assay relative to control. Format: cell-based. The following applies: PANC-1 cells, read-out: GI. On the technique in general: Tetrazolium assays rely on reduction of a dye to a coloured formazan, in cell work by metabolically active cells.
Series [11] concerns Staphylococcus aureus. Description: Inhibition of DNA synthesis in Staphylococcus aureus isolate 12ST assessed as reduction in 5-[3H]thymidine incorporation preincubated for 5 mins followed by 5-[3H]thymidine addition and measured after 5 mins by liquid scintillation counting method. It counts as functional, organism-based. The essentials: (§1)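 S. aureus 12ST was grown overnight in 0.2× LB, diluted 200-fold, and grown at 37 °C to OD600 0.2–0.25. Aliquots were exposed to compound for 5 min at 37 °C (0.5% DMSO maximum final). Label was then added ([6-3H]thymidine 0.15 μCi/sample; D-[6-3H]glucosamine 0.4 μCi/sample) for 5 min at 37 °C. Samples were precipitated with ice-cold 5% TCA for ≥30 min, filtered, washed, and scintillation counted.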

For the next series, the system named is Bacillus subtilis. The experiment in a line: Inhibition of cell wall synthesis in Bacillus subtilis BAU102 assessed as induction of beta-galactosidase activity preincubated for 120 mins followed by beta-galactosidase chromogenic substrate addition. Format: functional, organism-based.
Series [12] relates to Staphylococcus aureus. The experiment in a line: Inhibition of cell wall synthesis in Staphylococcus aureus isolate 12ST assessed as reduction in [3H]glucosamine hydrochloride incorporation preincubated for 5 mins followed by [3H]glucosamine hydrochloride addition and measured after 5 mins by liquid scintillation counting method. Format: functional, organism-based. The essentials:
as §1

For series [13], the system named is Mycolicibacterium smegmatis. The experiment in a line: Antibacterial activity against Mycobacterium smegmatis after 16 hrs by agar diffusion method. Format: functional, organism-based.
Series [14] relates to Staphylococcus aureus. Description: microbe, parasite or virus in culture. The following applies: ATCC 29213, 16 h.
Series [15] relates to Staphylococcus aureus. The experiment in a line: Stimulation of protein synthesis in Staphylococcus aureus isolate 12ST assessed as increase in L-[3H]tryptophan incorporation preincubated for 5 mins followed by L-[3H]tryptophan addition and measured after 5 mins by liquid scintillation counting method. Format: functional, organism-based. The essentials: (§2)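 S. aureus 12ST was grown overnight in 0.2× LB, diluted 200-fold and grown at 37 °C to OD600 0.2–0.25. 80 µL aliquots got medium or compound (added at 10× final) for 5 min at 37 °C. [5,6-3H]uridine 0.15 µCi or L-[5-3H]tryptophan 0.25 µCi was added for 5 min more. Samples were precipitated in ice-cold 5% TCA, filtered and scintillation-counted. DMSO ≤0.5% final.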

For series [16], the system named is Staphylococcus aureus. Description: Bactericidal activity against Staphylococcus aureus isolate 3797 up to 8 times MIC up to 24 hrs by time kill assay. It counts as functional, organism-based.
Series [17] concerns Staphylococcus aureus. Description: Inhibition of RNA synthesis in Staphylococcus aureus isolate 12ST assessed as reduction in [3H]uridine incorporation up to 60 ug/ml preincubated for 5 mins followed by [3H]uridine addition and measured after 5 mins by liquid scintillation counting method. Format: functional, organism-based. The essentials: as §2
The next series concerns Candida albicans. The experiment in a line: Antifungal activity against Candida albicans after 16 hrs by agar diffusion method. It counts as functional, organism-based.
Series [18] relates to Staphylococcus aureus. The experiment in a line: Bactericidal activity against Staphylococcus aureus isolate 3797 at 8 times MIC up to 2 to 4 hrs by time kill assay relative to control. Format: functional.
Series [19] relates to Staphylococcus aureus. Description: microbe, parasite or virus in culture. As to conditions: ATCC 6538P, 16 h.
The next series relates to HEK293. The experiment in a line: Growth inhibition of HEK293 cells after 48 hrs by MTT assay. Format: cell-based. As to conditions: Homo sapiens, HEK293, 48 h.
The subject of series [20] is Staphylococcus aureus. Description: Bactericidal activity against Staphylococcus aureus ATCC 6538P at 8 times MIC up to 2 to 4 hrs by time kill assay relative to control. Format: functional.
Series [21] deals with Staphylococcus aureus. The experiment in a line: Bactericidal activity against Staphylococcus aureus ATCC 6538P up to 8 times MIC up to 24 hrs by time kill assay. Format: functional, organism-based.

Values after ≈ are worked out from the molar mass of the structure shown. Active and inactive are the calls of the source. The rule behind the calls is not given here. Where only a bound is given, the exact number is not on record here.

As for GENTAMICIN, the MIC in the series on Streptococcus pyogenes is 16 µg/mL; with Enterococcus faecium [1] it was 16 µg/mL; in [2] (NCTC 11048), < 0.125 µg/mL; in series [3] it was > 128 µg/mL; against Staphylococcus aureus [4], > 128 µg/mL; against Streptococcus pneumoniae [5], 8 µg/mL. The MIC is 2 µg/mL against Cutibacterium acnes; > 128 µg/mL in [6]; 64 µg/mL with Staphylococcus aureus [7]; 128 µg/mL in the series with Clostridioides difficile; 32 µg/mL against Enterococcus faecium [8]; 64 µg/mL in the series on Streptococcus pneumoniae [9].

Turning to `CN[C@H](CC(C)C)C(=O)N[C@H]1C(=O)N[C@@H](CC(N)=O)C(=O)N[C@H]2C(=O)N[C@H]3C(=O)N[C@H](C(=O)N[C@H](C(=O)O)c4cc(O)cc(O)c4-c4cc3ccc4O)[C@H](O)c3ccc(c(Cl)c3)Oc3cc2cc(c3O[C@@H]2O[C@H](CO)[C@@H](O)[C@H](O)[C@H]2O[C@H]2C[C@](C)(N)[C@H](O)[C@H](C)O2)Oc2ccc(cc2Cl)[C@H]1O` [VANCOMYCIN], the MIC against Streptococcus pyogenes (isolate 49, 16 h) is 0.25 µg/mL (≈ 0.173 µM); against Enterococcus faecium [1] (isolate 569, 16 h), > 128 µg/mL; in series [2] (NCTC 11048, 16 h), 1 µg/mL (≈ 0.69 µM); in series [3] (isolate 1730, 16 h), 2 µg/mL (≈ 1.38 µM); against Streptococcus pneumoniae [5] (isolate 44, 16 h), 0.125 µg/mL (≈ 0.0863 µM); in the series on Cutibacterium acnes (ATCC 25746, 16 h), 0.25 µg/mL (≈ 0.173 µM). Further, the MIC in series [6] (isolate 1729, 16 h) stood at 2 µg/mL (≈ 1.38 µM); in the series on Staphylococcus aureus [7] (isolate 3797, 16 h), 8 µg/mL (≈ 5.52 µM); in the series on Clostridioides difficile (ATCC 17858, 16 h), 0.5 µg/mL (≈ 0.345 µM); in the series with Streptococcus pneumoniae [9] (ATCC BAA1407, 16 h) it was 0.5 µg/mL (≈ 0.345 µM).

For orientation: IC50 means the point on the concentration scale where inhibition reaches its midpoint. In the case of `COc1c(OC)c2c(=O)c3cc(C)n(C(CC4CN(C)C(=N)N4)C(=O)O)c(=O)c3c(=O)c2c2cc3c(=O)c4cc(O)cc(O)c4c(=O)c3c(OC)c12` (stereo unspecified), the MIC against Streptococcus pyogenes (isolate 49, 16 h) was determined as 0.5 µg/mL (≈ 0.704 µM); with Enterococcus faecium [1] (isolate 569, 16 h) it was 2 µg/mL (≈ 2.81 µM); in series [2] (NCTC 11048, 16 h), 0.007 µg/mL (≈ 0.00985 µM); in series [3] (isolate 1730, 16 h), 0.03 µg/mL (≈ 0.0422 µM); in the series on Staphylococcus aureus [4] (isolate 3864, 16 h), 0.03 µg/mL (≈ 0.0422 µM); against Staphylococcus aureus [14], 0.0005 µg/mL (≈ 0.000704 µM). The MIC was 0.25 µg/mL (≈ 0.352 µM) against Streptococcus pneumoniae [5] (isolate 44, 16 h); 0.25 µg/mL (≈ 0.352 µM) in the series with Cutibacterium acnes (ATCC 25746, 16 h); 0.015 µg/mL (≈ 0.0211 µM) in [6] (isolate 1729, 16 h); 0.03 µg/mL (≈ 0.0422 µM) with Staphylococcus aureus [7] (isolate 3797, 16 h); 2 µg/mL (≈ 2.81 µM) with Clostridioides difficile (ATCC 17858, 16 h); 0.004 µg/mL (≈ 0.00563 µM) in the series on Staphylococcus aureus [19]. The MIC in the series with Enterococcus faecium [8] (isolate 568, 16 h) is 4 µg/mL (≈ 5.63 µM); with Streptococcus pneumoniae [9] (ATCC BAA1407, 16 h), 0.25 µg/mL (≈ 0.352 µM). In addition, the inhibition at 48 h, 90 µM in series [10] stood at 20%. In addition, the IC50 with Staphylococcus aureus [11] is 2 µg/mL (≈ 2.81 µM); in the series with Staphylococcus aureus [12], 5 µg/mL (≈ 7.04 µM); with HEK293 it was 55 µM. The inhibition entry in the series on Staphylococcus aureus [11] and in the series on Staphylococcus aureus [12] was “Dose-dependent effect” each time. Also, the inhibition entry in the series with Bacillus subtilis is “Active”. Also, the outcome (in series [13]; with Staphylococcus aureus [16]; in the series on Candida albicans; with Staphylococcus aureus [21]) was inactive. The result in the series with Staphylococcus aureus [15] was Active. For the same molecule, in the series on Staphylococcus aureus [17], the inhibition result was “inactive”. In addition, the Activity with Staphylococcus aureus [18] and with Staphylococcus aureus [20] was >99.9% in each case.
